From ChEMBL document CHEMBL2424602, “Mannich bases of 7-piperazinylquinolones and kojic acid derivatives: synthesis, in vitro antibacterial activity and in silico study” (2013) come the findings set out here.

Each structure is given as a SMILES string. ≈ marks a conversion by molar mass, not a printed value.

Holding throughout (type): functional
One test concerns Bacillus spizizenii. The test is described as follows: Antibacterial activity against Bacillus subtilis ATCC 6633 assessed as growth inhibition after 18 hrs by agar dilution method. Particulars: ATCC 6633, 18 h. The procedure, abridged: (§1)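 MIC read by conventional agar dilution. Compounds were dissolved at 10.0 mg in 1 mL DMSO and diluted with 9 mL distilled water to make the stock. Two-fold serial dilutions were made in molten sterile Mueller-Hinton agar, with final levels starting at 100, 50, 25, 12.5, 6.25, 3.13, 1.56 and lower.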
For orientation: In agar dilution the substance is mixed into plates at graded concentrations.

In another test the test system is Escherichia coli. The test is described as follows: Antibacterial activity against Escherichia coli ATCC 8739 assessed as growth inhibition after 18 hrs by agar dilution method. Particulars: ATCC 8739, 18 h. The essentials: as §1
Test [1] concerns Staphylococcus aureus. The test is described as follows: Antibacterial activity against Staphylococcus aureus ATCC 6538 assessed as growth inhibition after 18 hrs by agar dilution method. Particulars: ATCC 6538, 18 h. The procedure, abridged: as §1
Test [2] relates to Staphylococcus epidermidis. The test is described as follows: Antibacterial activity against Staphylococcus epidermidis ATCC 12228 assessed as growth inhibition after 18 hrs by agar dilution method. Particulars: ATCC 12228, 18 h. The procedure, abridged: as §1
For another test, the system named is Klebsiella pneumoniae. The test is described as follows: Antibacterial activity against Klebsiella pneumoniae ATCC 10031 assessed as growth inhibition after 18 hrs by agar dilution method. Particulars: ATCC 10031, 18 h. The essentials: as §1
Test [3] relates to Pseudomonas aeruginosa. The test is described as follows: Antibacterial activity against Pseudomonas aeruginosa ATCC 9027 assessed as growth inhibition after 18 hrs by agar dilution method. As to conditions: ATCC 9027, 18 h. The procedure, abridged:
as §1

Test [4] has as its system Pseudomonas aeruginosa. The test is described as follows: Potency index, ratio of norfloxacin MIC to compound MIC for Pseudomonas aeruginosa ATCC 9027.
Test [5] relates to Staphylococcus aureus. The test is described as follows: Potency index, ratio of norfloxacin MIC to compound MIC for Staphylococcus aureus ATCC 6538.

Broadly, the MIC is the smallest concentration in the dilution series that meets the test's criterion for growth inhibition. Consider `CCn1cc(C(=O)O)c(=O)c2cc(F)c(N3CCN(Cc4oc(CO)cc(=O)c4O)CC3)cc21`, for which the minimal inhibitory concentration (MIC) in the test on Bacillus spizizenii is 0.78 µg/mL (≈ 1.65 µM); with Escherichia coli, 0.78 µg/mL (≈ 1.65 µM); in the test with Staphylococcus aureus [1], 3.12 µg/mL (≈ 6.6 µM); in test [2], 6.25 µg/mL (≈ 13.2 µM); with Klebsiella pneumoniae, 1.56 µg/mL (≈ 3.29 µM); with Pseudomonas aeruginosa [3] it was 3.12 µg/mL (≈ 6.6 µM).

Take `O=C(O)c1cn(C2CC2)c2cc(N3CCN(Cc4oc(CO)cc(=O)c4O)CC3)c(F)cc2c1=O`: the minimal inhibitory concentration (MIC) with Bacillus spizizenii amounted to 3.12 µg/mL (≈ 6.44 µM); with Escherichia coli, 0.78 µg/mL (≈ 1.61 µM); in the test on Staphylococcus aureus [1], 1.56 µg/mL (≈ 3.21 µM); in test [2] it was 3.12 µg/mL (≈ 6.44 µM); in the test with Klebsiella pneumoniae, 1.56 µg/mL (≈ 3.21 µM); with Pseudomonas aeruginosa [3] it was 1.56 µg/mL (≈ 3.21 µM).

Regarding `COc1c(N2CCN(Cc3oc(CO)cc(=O)c3O)C(C)C2)c(F)cc2c(=O)c(C(=O)O)cn(C3CC3)c12` (stereo unspecified), the minimum inhibitory concentration (MIC) in the test with Bacillus spizizenii is 3.12 µg/mL (≈ 5.9 µM); with Escherichia coli it was 0.39 µg/mL (≈ 0.737 µM); in the test on Staphylococcus aureus [1] it was 0.78 µg/mL (≈ 1.47 µM); in test [2], 3.12 µg/mL (≈ 5.9 µM); in the test with Klebsiella pneumoniae it was 1.56 µg/mL (≈ 2.95 µM); in the test on Pseudomonas aeruginosa [3] it was 0.78 µg/mL (≈ 1.47 µM).

As to `CCn1cc(C(=O)O)c(=O)c2cc(F)c(N3CCN(Cc4oc(CCl)cc(=O)c4O)CC3)cc21`, the minimal inhibitory concentration (MIC) in the test on Bacillus spizizenii was found to be 1.56 µg/mL (≈ 3.17 µM); in the test on Escherichia coli, 0.39 µg/mL (≈ 0.793 µM); in the test on Staphylococcus aureus [1] it was 1.56 µg/mL (≈ 3.17 µM); in test [2], 1.56 µg/mL (≈ 3.17 µM); with Klebsiella pneumoniae, 0.78 µg/mL (≈ 1.59 µM); with Pseudomonas aeruginosa [3], 1.56 µg/mL (≈ 3.17 µM).

As to `CCn1cc(C(=O)O)c(=O)c2cc(F)c(N3CCNCC3)cc21` [NORFLOXACIN], the MIC with Bacillus spizizenii was 0.195 µg/mL (≈ 0.611 µM); in the test on Escherichia coli, 0.195 µg/mL (≈ 0.611 µM); in the test on Staphylococcus aureus [1], 0.39 µg/mL (≈ 1.22 µM); in test [2], 0.39 µg/mL (≈ 1.22 µM); in the test with Klebsiella pneumoniae, 0.39 µg/mL (≈ 1.22 µM); in the test on Pseudomonas aeruginosa [3], 1.56 µg/mL (≈ 4.89 µM).

`CCn1cc(C(=O)O)c(=O)c2cc(F)c(N3CCN(Cc4oc(CO)cc(=O)c4O)C(C)C3)c(F)c21` (racemic): the minimal inhibitory concentration (MIC) with Bacillus spizizenii was found to be 3.12 µg/mL (≈ 6.18 µM); with Escherichia coli it was 0.39 µg/mL (≈ 0.772 µM); in the test with Staphylococcus aureus [1] it was 3.12 µg/mL (≈ 6.18 µM); in test [2], 6.25 µg/mL (≈ 12.4 µM); in the test with Klebsiella pneumoniae, 1.56 µg/mL (≈ 3.09 µM); in the test with Pseudomonas aeruginosa [3], 3.12 µg/mL (≈ 6.18 µM).

Take `COc1c(N2CCN(Cc3oc(CCl)cc(=O)c3O)C(C)C2)c(F)cc2c(=O)c(C(=O)O)cn(C3CC3)c12` (stereo unspecified): the MIC came to 1.56 µg/mL (≈ 2.85 µM) in the test with Bacillus spizizenii; 1.56 µg/mL (≈ 2.85 µM) with Escherichia coli; 0.39 µg/mL (≈ 0.712 µM) with Staphylococcus aureus [1]; 1.56 µg/mL (≈ 2.85 µM) in test [2]; 1.56 µg/mL (≈ 2.85 µM) with Klebsiella pneumoniae; 0.78 µg/mL (≈ 1.42 µM) with Pseudomonas aeruginosa [3].

For the compound `O=C(O)c1cn(C2CC2)c2cc(N3CCN(Cc4oc(CCl)cc(=O)c4O)CC3)c(F)cc2c1=O`, the Ratio came to 8 in the test on Pseudomonas aeruginosa [4] and 4 in the test on Staphylococcus aureus [5]. Moreover, the minimum inhibitory concentration (MIC) in the test on Bacillus spizizenii is 0.39 µg/mL (≈ 0.774 µM); in the test with Escherichia coli, 0.78 µg/mL (≈ 1.55 µM); in the test on Staphylococcus aureus [1], 0.097 µg/mL (≈ 0.192 µM); in test [2], 0.39 µg/mL (≈ 0.774 µM); in the test on Klebsiella pneumoniae, 0.195 µg/mL (≈ 0.387 µM); in the test with Pseudomonas aeruginosa [3] it was 0.195 µg/mL (≈ 0.387 µM).

Consider `CCn1cc(C(=O)O)c(=O)c2cc(F)c(N3CCN(Cc4oc(CO)cc(=O)c4O)CC3)nc21`, for which the MIC is 12.5 µg/mL (≈ 26.3 µM) in the test on Bacillus spizizenii; 1.56 µg/mL (≈ 3.29 µM) in the test with Escherichia coli; 6.25 µg/mL (≈ 13.2 µM) with Staphylococcus aureus [1]; 12.5 µg/mL (≈ 26.3 µM) in test [2]; 12.5 µg/mL (≈ 26.3 µM) in the test on Klebsiella pneumoniae; 12.5 µg/mL (≈ 26.3 µM) with Pseudomonas aeruginosa [3].
